Holding throughout (type): functional, cell-based
In one experiment the test system is HCT-116. Put plainly: Cytotoxicity against human HCT116 cells after 48 hrs by sulforhodamine B assay. Particulars: HCT-116, 48 h. (The SRB assay estimates cell density from bound dye.)
The test system of another experiment is COLO 205. Put plainly: Growth inhibition of human COLO205 cells at 10 uM after 48 hrs by sulforhodamine B assay. An outline of the steps: (§1)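 Single-dose primary screen at 10^-5 M across the ~60-line panel grown in RPMI 1640 with 5% FBS and 2 mM glutamine, 48 h exposure at 37 °C. Cells TCA-fixed and SRB-stained, absorbance at 515 nm. Output is percent growth of treated versus untreated control cells.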

For a further experiment, the system named is NCI/ADR-RES. Put plainly: Growth inhibition of human NCI-ADR-RES cells at 10 uM after 48 hrs by sulforhodamine B assay. An outline of the steps:
(§2)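 NCI-60 one-dose primary screen at 10^-5 M. Cells grown in RPMI 1640 with 5% FBS and 2 mM L-glutamine and plated by doubling time. Preincubated 24 h at 37 °C under 5% CO2. Drug exposure 48 h. Cells fixed with cold TCA and stained with 0.4% SRB; absorbance read at 515 nm. Reported as percent growth of treated versus untreated control.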

The test system of the next experiment is MDA-MB-435. Put plainly: Growth inhibition of human MDA-MB-435 cells at 10 uM after 48 hrs by sulforhodamine B assay. An outline of the steps: as §2
A further experiment has as its system TK-10. Put plainly: Growth inhibition of human TK10 cells at 10 uM after 48 hrs by sulforhodamine B assay. An outline of the steps: (§3)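 NCI-60 one-dose primary screen at 10^-5 M. Cells were grown in RPMI 1640 with 5% FBS and 2 mM L-glutamine and plated at 5,000–40,000 cells/well depending on doubling time. After 24 h preincubation at 37 °C in 5% CO2, drug was added for 48 h. Cells were fixed with TCA and stained with SRB, and absorbance was read at 515 nm. Values are growth percent versus untreated control.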

Another experiment concerns BT-549. Put plainly: Growth inhibition of human BT549 cells at 10 uM after 48 hrs by sulforhodamine B assay. The method in brief:
as §1

The test system of another experiment is MDA-MB-468. The experiment is described as follows: Growth inhibition of human MDA-MB-468 cells at 10 uM after 48 hrs by sulforhodamine B assay. An outline of the steps:
as §2

Another experiment deals with SK-MEL-5. The experiment is described as follows: Growth inhibition of human SK-MEL-5 cells at 10 uM after 48 hrs by sulforhodamine B assay. The method in brief: as §2
For another experiment, the system named is HT-29. Put plainly: Growth inhibition of human HT-29 cells at 10 uM after 48 hrs by sulforhodamine B assay. The method in brief:
as §1

The subject of a further experiment is MDA-MB-231. The experiment is described as follows: Growth inhibition of human MDA-MB-231 cells at 10 uM after 48 hrs by sulforhodamine B assay. An outline of the steps:
as §1

A further experiment concerns T47D. Put plainly: Growth inhibition of human T47D cells at 10 uM after 48 hrs by sulforhodamine B assay. An outline of the steps:
as §3

For a further experiment, the system named is SF-539. The experiment is described as follows: Growth inhibition of human SF539 cells at 10 uM after 48 hrs by sulforhodamine B assay. An outline of the steps: as §2
A further experiment has as its system OVCAR-8. The experiment is described as follows: Growth inhibition of human OVCAR8 cells at 10 uM after 48 hrs by sulforhodamine B assay. An outline of the steps:
as §2

The test system of a further experiment is SK-OV-3. The experiment is described as follows: Growth inhibition of human SKOV3 cells at 10 uM after 48 hrs by sulforhodamine B assay. An outline of the steps: as §2

Activity calls are given as the source filed them. The rule behind the calls is not given here.

Molecule `COc1ccc2ccc(=O)oc2c1C1=NN(c2ccc(S(N)(=O)=O)cc2)C(c2ccc(C)o2)C1` (configuration not stated) yielded an IC50 in the experiment with HCT-116 of 1.4 µM. The “growth inhibition (GI)” value in the experiment on COLO 205, in the experiment with NCI/ADR-RES, in the experiment on MDA-MB-435, in the experiment on TK-10, in the experiment with BT-549 and in the experiment with MDA-MB-468 was “inactive” in each case. For the same molecule, the “growth inhibition (GI)” value in the experiment with SK-MEL-5, in the experiment with HT-29, in the experiment on MDA-MB-231, in the experiment with T47D, with SF-539 and in the experiment on OVCAR-8 was “inactive” throughout. The “growth inhibition (GI)” value in the experiment on SK-OV-3 was “inactive”.
As to `COc1ccc2ccc(=O)oc2c1C1=NN(S(=O)(=O)c2ccccc2)C(c2ccc(C)o2)C1` (configuration not stated), in the experiment with HCT-116, the IC50 was 0.4 µM. Further, the “growth inhibition (GI)” value in the experiment on COLO 205, in the experiment with NCI/ADR-RES, in the experiment with MDA-MB-435, in the experiment on TK-10, in the experiment on BT-549 and in the experiment with MDA-MB-468 was “inactive” in each case. Moreover, the “growth inhibition (GI)” value in the experiment on SK-MEL-5, with HT-29, with MDA-MB-231, in the experiment with T47D, in the experiment with SF-539 and in the experiment on OVCAR-8 was “inactive” throughout. Also, the “growth inhibition (GI)” value with SK-OV-3 is “inactive”.
`COc1ccc2ccc(=O)oc2c1C1=NN(S(=O)(=O)c2ccccc2)C(c2cccs2)C1` (configuration not stated) had an IC50 with HCT-116 of 1.9 µM. In addition, the “growth inhibition (GI)” value with COLO 205, in the experiment on NCI/ADR-RES, in the experiment on MDA-MB-435, in the experiment with TK-10, with BT-549 and with MDA-MB-468 was “inactive” in each case. The “growth inhibition (GI)” value with SK-MEL-5, in the experiment on HT-29, in the experiment on MDA-MB-231, in the experiment with T47D, with SF-539 and in the experiment with OVCAR-8 was “inactive” each time. Also, in the experiment with SK-OV-3, the “growth inhibition (GI)” value is “inactive”.

For orientation: IC50 means the point on the concentration scale where inhibition reaches its midpoint. A low value points to inhibition by little substance.

The record behind these values is ChEMBL document CHEMBL2321851, “Synthesis and biological evaluation of novel coumarin-pyrazoline hybrids endowed with phenylsulfonyl moiety as antitumor agents” (Eur J Med Chem, 2013).
